What was measured:
Neutrophil [1] = experiment: Inhibition of FMLP/CB-stimulated superoxide anion generation in human neutrophils treated for 5 mins before FMLP and CB challenge for 10 mins and 3 mins respectively by spectrophotometer analysis; type: functional, cell-based
How it was run: (§1)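 Human neutrophils in Ca2+-free HBSS pH 7.4 plus 0.5 mg/ml ferricytochrome c and 1 mM Ca2+. Equilibrated 37 °C 2 min, drug 5 min, cytochalasin B (1 µg/ml) 3 min, then 100 nM FMLP 10 min. SOD-inhibitable ferricytochrome c reduction followed at 550 nm with stirring. Mean ± S.E.M., n = 3–4; IC50 = 50% inhibition.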

Neutrophil [2] = experiment: Inhibition of FMLP/CB-stimulated elastase release in human neutrophils treated for 5 mins before FMLP/CB challenge using MeO-Suc-Ala-Ala-Pro-Val-p-nitroanilide as a substrate; type: functional, cell-based
How it was run: (§2)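 Human neutrophils (6×10^5/ml) with 100 µM MeO-Suc-Ala-Ala-Pro-Val-p-nitroanilide, equilibrated 37 °C 2 min, drug 5 min, then activated by 100 nM FMLP plus 0.5 µg/ml cytochalasin B. Absorbance at 405 nm monitored continuously. Expressed as % of release in drug-free FMLP/CB control. Mean ± S.E.M., n = 3–4; IC50 = 50% inhibition.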

RAW264.7 [3] = experiment: Cytotoxicity against mouse RAW264.7 cells assessed as cell viability after 4 hrs by MTT assay; type: cell-based; details: RAW264.7, 4 h
How it was run: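 RAW 264.7 macrophages (ATCC) grown in DMEM with 10% heat-inactivated FCS and penicillin/streptomycin at 37 °C, 5% CO2, in 96-well plates. Cells incubated with MTT (5 mg mL-1) for 4 h at 37 °C. Formazan dissolved in acid-SDS. Viability taken from mitochondria-dependent MTT reduction.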

RAW264.7 [4] = experiment: Inhibition of LPS/IFNgamma-induced NO production in mouse RAW264.7 cells after 24 hrs by Griess reagent method; type: functional, cell-based; details: RAW264.7, 24 h
How it was run: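 RAW 264.7 cells grown to confluence in 96-well plates (~200,000 cells/well), then given fresh medium with LPS (1 µg mL-1) plus IFN-γ (50 U mL-1); compounds added together with stimulus. Nitrite in medium read at 24 h: Griess reagent (1% sulfanilamide, 0.1% naphthylenediamine, 5% phosphoric acid), OD550, against sodium nitrite standards made in medium. IC50 = 50% inhibition.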

Neutrophil [5] = experiment: Inhibition of FMLP/CB-stimulated elastase release in human neutrophils at 30 uM treated for 5 mins before FMLP/CB challenge using MeO-Suc-Ala-Ala-Pro-Val-p-nitroanilide as a substrate relative to control; type: functional; how it was run: as §2
Neutrophil [6] = experiment: Inhibition of FMLP/CB-stimulated superoxide anion generation in human neutrophils at 30 uM treated for 5 mins before FMLP and CB challenge for 10 mins and 3 mins respectively by spectrophotometer analysis relative to control; type: functional; how it was run: as §1
Neutrophil [7] = experiment: Inhibition of FLMP-stimulated Ca2+ mobilization in human neutrophils assessed as maximum intracellular Ca2+ concentration at 10 uM treated for 5 mins before stimulation by fluo-3 AM-based spectrofluorometry; type: functional
How it was run: (§3)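 Human neutrophils (dextran sedimentation, Ficoll Hypaque, hypotonic erythrocyte lysis; >98% viable) loaded with 2 µM fluo-3 AM, 37 °C, 45 min, washed, 3×10^6 cells/ml in Ca2+-free HBSS. Stimulated with 0.1 µM FMLP with 1 mM Ca2+, 37 °C, stirring; ex 488/em 520 nm. [Ca2+]i = Kd[(F−Fmin)/(Fmax−F)], Fmax with 0.05% Triton X-100, Fmin with 20 mM EGTA. Mean ± SEM.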

Neutrophil [8] = experiment: Inhibition of FLMP-stimulated Ca2+ mobilization in human neutrophils assessed as time required to decrease half of Ca2+ at 10 uM treated for 5 mins before FLMP challenge by fluo-3 AM-based spectrofluorometry; type: functional, cell-based; how it was run: as §3

IC50 (Neutrophil [1]) [µM]	IC50 (Neutrophil [2]) [µM]	IC50 (RAW264.7 [4]) [µM]	SMILES	IC50 (RAW264.7 [3]) [µM]	inhibition at 30 µM (Neutrophil [5]) [%]	inhibition at 30 µM (Neutrophil [6]) [%]	Activity (Neutrophil [7]) [nM]	T1/2 (Neutrophil [8]) [s]
1.6	2.28	0.055	O=C(/C=C/c1ccncc1)c1ccc(CN2CCOCC2)c(O)c1	110	–	–	–	–
15.8	–	6.06	COc1cc(O)c(C(=O)/C=C/c2ccco2)cc1CN1CCOCC1	1440	17.9	–	–	–
10.5	24.3	2.49	O=C(/C=C/c1cccs1)c1cccc(O)c1CN1CCOCC1	12.7	–	–	–	–
–	–	0.93	CC(C)=CCOc1ccc(C(=O)/C=C/c2sccc2C)c(O)c1CN1CCOCC1	11	–	21.5	–	–
5.96	6.66	0.23	O=C(/C=C/c1cccnc1)c1ccc(CN2CCOCC2)c(O)c1	–	–	–	–	–
2.86	–	0.2	COc1cc(O)c(C(=O)/C=C/c2ccccc2)cc1CN1CCOCC1	0.19	–	–	–	–
2.63	2.47	0.72	O=C(/C=C/c1ccccn1)c1ccc(CN2CCOCC2)c(O)c1	78	–	–	–	–
19.9	–	8.13	CCOc1cc(O)c(C(=O)/C=C/c2sccc2C)cc1CN1CCOCC1	2060	–	–	–	–
25.4	–	0.47	O=C(/C=C/c1cccs1)c1ccc(O)c(CN2CCOCC2)c1	6830	19.3	–	–	–
–	–	0.16	O=C(/C=C/c1ccco1)c1ccc(O)c(CN2CCOCC2)c1	10	–	27.4	276.51	28.1
3.39	–	2.21	CC(C)Oc1ccc(C(=O)/C=C/c2cccs2)c(O)c1CN1CCOCC1	34	–	–	–	–
12.6	21.2	1.73	O=C(/C=C/c1ccccn1)c1ccc(O)c(CN2CCOCC2)c1O	11.4	–	–	–	–
16.4	18.2	1.39	Cc1ccsc1/C=C/C(=O)c1ccc(O)c(CN2CCOCC2)c1	–	–	–	–	–
2.65	4.52	11.8	COc1cc(O)c(C(=O)/C=C/c2cccnc2)cc1CN1CCOCC1	2810	–	–	–	–
5.77	–	3.35	COc1ccc(/C=C/C(=O)c2cc(CN3CCOCC3)c(OC)cc2O)cc1	1860	–	–	–	–
23.5	–	0.82	O=C(/C=C/c1cccnc1)c1ccc(O)c(CN2CCOCC2)c1	53.2	20.4	–	–	–
4.18	–	–	COc1ccc(/C=C/C(=O)c2ccco2)c(CN2CCCCC2)c1O	–	–	–	–	–
0.89	1.24	15.1	CCOc1cc(O)c(C(=O)/C=C/c2ccccn2)cc1CN1CCOCC1	0.18	–	–	–	–
8.85	13.7	4.14	O=C(/C=C/c1ccncc1)c1ccc(O)c(CN2CCOCC2)c1	111	–	–	–	–
9.6	18.6	3.39	Cc1ccsc1/C=C/C(=O)c1cccc(O)c1CN1CCOCC1	182	–	–	–	–

IC50 (Neutrophil [1]) [µM]	IC50 (Neutrophil [2]) [µM]	IC50 (RAW264.7 [4]) [µM]	SMILES	IC50 (RAW264.7 [3]) [µM]	inhibition at 30 µM (Neutrophil [5]) [%]	inhibition at 30 µM (Neutrophil [6]) [%]	Activity (Neutrophil [7]) [nM]	T1/2 (Neutrophil [8]) [s]
3.35	–	0.29	CCOc1cc(O)c(C(=O)/C=C/c2ccccc2)cc1CN1CCOCC1	1.6	–	–	–	–
0.68	0.95	1.73	COc1ccc(C(=O)/C=C/c2ccccn2)c(O)c1CN1CCOCC1	10.8	–	–	208.65	8.43
25.6	–	1.28	Cc1ccc(/C=C/C(=O)c2ccc(O)c(CN3CCOCC3)c2)o1	0.006	–	–	–	–
2.42	3.48	15.4	CCOc1cc(O)c(C(=O)/C=C/c2cccnc2)cc1CN1CCOCC1	4.46	–	–	–	–
19.4	–	0.23	CC(C)Oc1cc(O)c(C(=O)/C=C/c2cccs2)cc1CN1CCOCC1	47.7	–	–	–	–
–	–	51.3	COc1ccccc1OC(=O)CNC(=O)Cc1ccc(C(=O)c2ccc(C)cc2)n1C [AMTOLMETIN GUACIL]	–	–	–	–	–
18.2	–	2.5	O=C(/C=C/c1ccco1)c1cccc(O)c1CN1CCOCC1	17.2	39.7	–	–	–
3.16	2.95	–	COc1ccc(/C=C/C(=O)c2cccc(C)c2)c(CN2CCOCC2)c1O	–	–	–	–	–
13	20.1	–	COc1ccc(/C=C/C(=O)c2cccnc2)c(CN2CCCCC2)c1O	–	–	–	–	–
2.81	5.19	2.3	O=C(/C=C/c1ccccc1)c1cccc(O)c1CN1CCOCC1	9.95	–	–	–	–
–	–	16.5	CCOc1cc(O)c(C(=O)/C=C/c2ccco2)cc1CN1CCOCC1	16.9	–	39.9	–	–
2.76	6.97	–	COc1ccc(/C=C/C(=O)c2ccc(C)cc2)c(CN2CCOCC2)c1O	–	–	–	–	–
8.32	–	–	COc1ccc(/C=C/C(=O)c2cccs2)c(CN2CCCCC2)c1O	–	–	–	–	–
14.8	18.9	2.52	O=C(/C=C/c1ccccn1)c1cc(CN2CCOCC2)c(O)c(CN2CCOCC2)c1	190	–	–	–	–
10.2	–	3.61	COc1cc(O)c(C(=O)/C=C/c2cccs2)cc1CN1CCOCC1	148	–	–	–	–
1.66	1.44	0.018	O=C(/C=C/c1ccccn1)c1ccc(CN2CCOCC2)c(O)c1CN1CCOCC1	24.3	–	–	–	–
16.6	–	15.6	O=C(/C=C/c1ccccc1)c1ccc(O)c(CN2CCOCC2)c1	35	9.32	–	–	–
–	–	0.44	Cc1ccsc1/C=C/C(=O)c1cc(CN2CCOCC2)c(O)c(CN2CCOCC2)c1	56.9	15.4	33.8	–	–
15.2	20.9	3.41	O=C(/C=C/c1ccccn1)c1ccc(O)c(CN2CCOCC2)c1	6.56	–	–	–	–
19.9	–	10.5	CCOc1cc(O)c(C(=O)/C=C/c2ccc(C)o2)cc1CN1CCOCC1	91.3	–	–	–	–

SMILES	IC50 (Neutrophil [1]) [µM]	IC50 (Neutrophil [2]) [µM]	IC50 (RAW264.7 [4]) [µM]	IC50 (RAW264.7 [3]) [µM]	inhibition at 30 µM (Neutrophil [5]) [%]	inhibition at 30 µM (Neutrophil [6]) [%]	Activity (Neutrophil [7]) [nM]	T1/2 (Neutrophil [8]) [s]
O=S(=O)(F)Cc1ccccc1 [PHENYLMETHYLSULFONYLFLUORIDE]	–	95	–	–	–	–	–	–
c1ccc2c(c1)[I+]c1ccccc1-2 [DIPHENYLENEIODONIUM]	1.02	–	–	–	–	–	–	–

Source: ChEMBL document CHEMBL1764956, “Inhibitory effects of Mannich bases of heterocyclic chalcones on NO production by activated RAW 264.7 macrophages and superoxide anion generation and elastase release by activated human neutrophils” (Bioorg Med Chem, 2011)
